The values that follow come from PMC8114186 (ChemMedChem, 2020).

SMILES strings stand for the structures. Read-outs that look alike come from different tables or passages of the source. Marks after values point to notes of the source that are not given here.

Test [1] deals with E. coli UTI89 expressing NDM-1. The class given is cell-based.
The next test has as its target NDM-1 (Klebsiella pneumoniae, UniProt C7C422). In words: In vitro inhibition of NDM-1-catalyzed turnover of nitrocefin. The class given is biochemical. The method in brief: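 Purified NDM-1 enzyme, identity and purity confirmed by ESI-MS. Test compound serially diluted in 50 mM HEPES, pH 7.2, and preincubated with 1 nM NDM-1 for 10 min at rt. Nitrocefin (20 µM) then added; absorbance at 492 nm followed over 30 min at rt. Slopes normalized to each compound's maximum slope, plotted against log concentration; IC50 and confidence intervals from curve fit.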

In test [2] the test system is E. coli MG1655 expressing NDM-1. Type of test: cell-based.
The mark [3] stands for this setting: E. coli MG1655, 100 μM compound.

Chain of NDM-1 (C7C422 29-270, looked up, species assumed): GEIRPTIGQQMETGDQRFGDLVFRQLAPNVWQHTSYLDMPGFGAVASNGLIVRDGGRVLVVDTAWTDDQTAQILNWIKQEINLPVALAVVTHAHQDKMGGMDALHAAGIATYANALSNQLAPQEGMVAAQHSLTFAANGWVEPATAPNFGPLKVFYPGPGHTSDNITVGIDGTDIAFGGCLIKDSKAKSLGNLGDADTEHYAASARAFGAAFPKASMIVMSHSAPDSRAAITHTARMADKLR

One may read the IC50 as the concentration that gives 50% inhibition. Higher therefore signals a need for much substance. Consider `O=C(O)c1cccc2oc(-c3ccc4ccccc4c3O)nc12` [Compound 5, 2-(1-hydroxynaphthalen-2-yl)benzoxazole-4-carboxylic acid], for which the “Decrease of the MIC of meropenem” value is recorded as “at least 16 fold” in test [1] (E. coli UTI89, 100 μM compound) and “at least 16 fold” in test [2] (setting [3]). Further, half-maximal inhibition against NDM-1 (IC50) required 0.74 µM.
Take `O=C(O)c1cccc2oc(-c3cc4ccccc4cc3O)nc12` [Compound 6, 2-(3-hydroxynaphthalen-2-yl)benzoxazole-4-carboxylic acid]: half-maximal inhibition on NDM-1 (IC50) required 9.8 µM.
Consider `O=C(O)c1cccc2oc(-c3c(O)ccc4ccccc34)nc12` [Compound 7, 2-(2-hydroxynaphthalen-1-yl)benzoxazole-4-carboxylic acid], for which the “Restoration of meropenem susceptibility” value in test [1] (E. coli UTI89, 100 μM compound) is listed as “failed to restore meropenem susceptibility”; in test [2] (setting [3]) it was “failed to restore meropenem susceptibility”. Also, the “Meropenem MIC” value in test [1] (E. coli UTI89, meropenem + 100 μM compound) was found to be 64 µg/mL; in test [2] (E. coli MG1655, meropenem + 100 μM compound), 64 µg/mL. In addition, half-maximal inhibition against NDM-1 (IC50) required 8.5 µM.
As for `O=C(O)c1cccc2oc(-c3ccc4ccc(OCc5ccccc5)cc4c3O)nc12` [Compound 8, 2-(7-benzyloxy-1-hydroxynaphthalen-2-yl)benzoxazole-4-carboxylic acid], the “Decrease of the MIC of meropenem” value in test [1] (E. coli UTI89, 100 μM compound) is recorded as “at least 16 fold”; in test [2] (setting [3]), “at least 16 fold”. Further, the IC50 against NDM-1 stood at 2.3 µM.
Take `O=C(O)c1cccc2oc(-c3ccc4cc(OCc5ccccc5)ccc4c3O)nc12` [Compound 9, 2-(6-benzyloxy-1-hydroxynaphthalen-2-yl)benzoxazole-4-carboxylic acid]: the “Reduction of the MIC of meropenem” value in test [1] (E. coli UTI89, 25 μM compound) is “at least 4 fold”; in test [2] (E. coli MG1655, 25 μM compound), “at least 4 fold”. Further, the “Decrease of the MIC of meropenem” value in test [1] (E. coli UTI89, 100 μM compound) was “at least 16 fold”; in test [2] (setting [3]), “at least 16 fold”. In addition, the “Antibacterial activity of compound on its own” value in test [1] (E. coli UTI89, 200 μM, no meropenem) is “did not show any antibacterial activity”; in test [2] (E. coli MG1655, 200 μM, no meropenem), “did not show any antibacterial activity”. Further, the “Meropenem MIC” value in test [1] (E. coli UTI89, meropenem + 25 μM compound) was 4–8^[a] μg/mL; in test [1] (E. coli UTI89, meropenem + 50 μM compound), no more than 0.5 µg/mL; in test [1] (E. coli UTI89, meropenem + 200 μM compound), no more than 0.5 µg/mL; in test [2] (E. coli MG1655, meropenem + 25 μM compound), 16 µg/mL; in test [2] (E. coli MG1655, meropenem + 50 μM compound), 1–4^[a] μg/mL; in test [2] (E. coli MG1655, meropenem + 200 μM compound), no more than 0.5 µg/mL.
Turning to `O=C(O)c1cccc2oc(-c3ccc4c(OCc5ccccc5)cccc4c3O)nc12` [Compound 10, 2-(5-benzyloxy-1-hydroxynaphthalen-2-yl)benzoxazole-4-carboxylic acid], on NDM-1, the IC50 was greater than 40 µM and the “Inhibitory activity against NDM-1 (in words)” value was “lack of inhibitory activity”.
By MIC is commonly meant the lowest concentration that inhibits growth of the organism. As for `C[C@@H](O)[C@H]1C(=O)N2C(C(=O)O)=C(S[C@@H]3CN[C@H](C(=O)N(C)C)C3)[C@H](C)[C@H]12` [Meropenem, reference compound], the “Meropenem MIC” value in test [1] (E. coli UTI89, meropenem alone) is greater than 64 µg/mL; in test [2] (E. coli MG1655, meropenem alone) it was 64 µg/mL. Further, the MIC in test [1] (Escherichia coli, read-out: Meropenem MIC, E. coli UTI89, meropenem alone) was no less than 64 µg/mL.
